# Measured values as given in ChEMBL document CHEMBL1139963, “Boswellic acids and glucosamine show synergistic effect in preclinical anti-inflammatory study in rats” (2007).
# Activity calls are given as the source filed them. The rule behind the calls is not given here.
# Legend:
# Rattus norvegicus [1] = assay: Antiinflammatory activity against carrageenan-induced paw edema in Wistar rat assessed as reduction of paw edema at 250 mg/kg after 3 hrs relative to control; format: functional
# Outline: (§1)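 Rats, five per group, were dosed orally with suspensions in 2% gum acacia. After 45 min, freshly prepared 10 mg/ml carrageenan was injected subplantar into the left hind paw, with saline in the contralateral paw. Paw volume was measured by volume differential meter immediately and hourly to 4 h. Percent protection was calculated versus control. Data are means ± SE, analysed by Student's t-test.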
# Rattus norvegicus [2] = assay: Antiinflammatory activity against carrageenan-induced paw edema in Wistar rat assessed as reduction of paw edema at 250 mg/kg after 4 hrs relative to control; format: functional; outline: as §1
# Rattus norvegicus [3] = assay: Antiarthritic activity against Mycobacterium tuberculosis-induced rat arthritic model assessed as inhibition of chronic phase inflammation at 250 mg/kg relative to control; format: functional
# Outline: (§2)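 Adjuvant arthritis in rats, five per group. A 5 mg/ml suspension of heat-killed Mycobacterium tuberculosis in liquid paraffin was injected subplantar into the left hind foot. Oral dosing ran from one day before immunization to day 13. Paw volume was measured on alternate days, and percent change was calculated versus the vehicle control. The chronic phase begins after day 8. Data are means ± SE, analysed by Student's t-test.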
# Rattus norvegicus [4] = assay: Antiinflammatory activity against carrageenan-induced paw edema in Wistar rat assessed as reduction of paw edema at 250 mg/kg relative to control; format: functional, organism-based; set-up: dose 250 mg/kg; outline: as §1
# Rattus norvegicus [5] = assay: Antiarthritic activity against Mycobacterium tuberculosis-induced rat arthritic model at 250 mg/kg relative to control; format: functional, organism-based; set-up: dose 250 mg/kg; outline: as §2
# Rattus norvegicus [6] = assay: Antiinflammatory activity against carrageenan-induced paw edema in Wistar rat assessed as reduction of paw edema at 100 mg/kg relative to control; format: functional; set-up: scale not given: the % may be the effect or the level left; outline: as §1
# Rattus norvegicus [7] = assay: Antiarthritic activity against Mycobacterium tuberculosis-induced rat arthritic model assessed as inhibition of acute phase inflammation at 100 mg/kg relative to control; format: functional, organism-based; set-up: dose 100 mg/kg; outline: as §2
# Rattus norvegicus [8] = assay: Antiarthritic activity against Mycobacterium tuberculosis-induced rat arthritic model assessed as inhibition of chronic phase inflammation at 100 mg/kg relative to control; format: functional, organism-based; set-up: dose 100 mg/kg; outline: as §2
Structure (SMILES),inhibition in vivo at 250 mg/kg (Rattus norvegicus [1]),inhibition in vivo at 250 mg/kg (Rattus norvegicus [2]),inhibition in vivo at 250 mg/kg (Rattus norvegicus [3]),Activity (Rattus norvegicus [4]),Activity (Rattus norvegicus [5]),Activity (Rattus norvegicus [6]),Activity (Rattus norvegicus [7]),Activity (Rattus norvegicus [8])
CC1(C)CC[C@]2(C)CC[C@]3(C)C(=CC[C@@H]4[C@@]5(C)CC[C@@H](O)[C@](C)(C(=O)O)[C@@H]5CC[C@]43C)[C@@H]2C1,28.6%,25.8%,36.4%,,,,,
C[C@H]1[C@H](C)CC[C@]2(C)CC[C@]3(C)C(=CC(=O)[C@@H]4[C@@]5(C)CC[C@@H](O)[C@](C)(C(=O)O)[C@@H]5CC[C@]43C)[C@H]12,,,,Active,Active,,,
C[C@H]1[C@H](C)CC[C@]2(C)CC[C@]3(C)C(=CC[C@@H]4[C@@]5(C)CC[C@@H](O)[C@](C)(C(=O)O)[C@@H]5CC[C@]43C)[C@H]12 [BOSWELLIC ACID],28.6%,25.8%,36.4%,,,,,
CC(C)Cc1ccc([C@H](C)C(=O)O)cc1 [DEXIBUPROFEN],,,,,,55.64%,Active,Active
N[C@@H]1[C@@H](O)[C@H](O)[C@@H](CO)O[C@H]1O [GLUCOSAMINE],15.2%,16.1%,21.6%,,,,,
